Source: PubChem BioAssay
The list is not random: actives were taken first. Their share in the collection is about 1.8%.
STAT3 activator = IL-6 driven STAT3 reporter potentiators, primary screen, U3A cells, luciferase, luminescence, MLSCN library. IL-6 STAT3-luciferase reporter; 100% = signal with IL-6 EC80 alone. activation (% of control), % at 5.6 µM. 190,000 compounds, 0.91% hits. AID 871, 2007;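 active means activation above the screen-wide mean of compound activation plus 3 SD, cut at about 130% in these data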;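 further: 0% = background luminescence of wells with medium and substrate only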
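Test system: Human STAT1-deficient U3A cells with stable STAT3-luciferase reporter | Also added: Interleukin-6, 33 ng/mL | Timing: Compound pre-incubation 1 h before IL-6, then 6 h stimulation at 37 °C | Technique: Luciferase reporter luminescence | Read-out: Percent of IL-6-only median luminescence | Benchmarks: IL-6-only wells as 100% reference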
PERK inh = block of dimerizer-induced PERK translation repression, primary screen, PERK inhibitor project, CHO PERK-DD cells, SEAP luminescence, HTS. CHO PERK-DD fusion, SEAP luminescence translation reporter. Eukaryotic translation initiation factor 2-alpha kinase 3 (Homo sapiens), Q9NZJ5. 220,000 compounds, 0.17% hits. inhibition, % at 5.6 µM;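 active means inhibition above the mean inhibition of all tested compounds plus 3 SD, set separately per screening campaign, cut at about 2.9% in these data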;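 further: PERK kinase domain activated by AP20187 dimerizer at 100 nM; 0% = DMSO with dimerizer and 100% = rapamycin at 8.4 µM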
Target sequence (Q9NZJ5 whole entry, looked up, the tested form may be a part): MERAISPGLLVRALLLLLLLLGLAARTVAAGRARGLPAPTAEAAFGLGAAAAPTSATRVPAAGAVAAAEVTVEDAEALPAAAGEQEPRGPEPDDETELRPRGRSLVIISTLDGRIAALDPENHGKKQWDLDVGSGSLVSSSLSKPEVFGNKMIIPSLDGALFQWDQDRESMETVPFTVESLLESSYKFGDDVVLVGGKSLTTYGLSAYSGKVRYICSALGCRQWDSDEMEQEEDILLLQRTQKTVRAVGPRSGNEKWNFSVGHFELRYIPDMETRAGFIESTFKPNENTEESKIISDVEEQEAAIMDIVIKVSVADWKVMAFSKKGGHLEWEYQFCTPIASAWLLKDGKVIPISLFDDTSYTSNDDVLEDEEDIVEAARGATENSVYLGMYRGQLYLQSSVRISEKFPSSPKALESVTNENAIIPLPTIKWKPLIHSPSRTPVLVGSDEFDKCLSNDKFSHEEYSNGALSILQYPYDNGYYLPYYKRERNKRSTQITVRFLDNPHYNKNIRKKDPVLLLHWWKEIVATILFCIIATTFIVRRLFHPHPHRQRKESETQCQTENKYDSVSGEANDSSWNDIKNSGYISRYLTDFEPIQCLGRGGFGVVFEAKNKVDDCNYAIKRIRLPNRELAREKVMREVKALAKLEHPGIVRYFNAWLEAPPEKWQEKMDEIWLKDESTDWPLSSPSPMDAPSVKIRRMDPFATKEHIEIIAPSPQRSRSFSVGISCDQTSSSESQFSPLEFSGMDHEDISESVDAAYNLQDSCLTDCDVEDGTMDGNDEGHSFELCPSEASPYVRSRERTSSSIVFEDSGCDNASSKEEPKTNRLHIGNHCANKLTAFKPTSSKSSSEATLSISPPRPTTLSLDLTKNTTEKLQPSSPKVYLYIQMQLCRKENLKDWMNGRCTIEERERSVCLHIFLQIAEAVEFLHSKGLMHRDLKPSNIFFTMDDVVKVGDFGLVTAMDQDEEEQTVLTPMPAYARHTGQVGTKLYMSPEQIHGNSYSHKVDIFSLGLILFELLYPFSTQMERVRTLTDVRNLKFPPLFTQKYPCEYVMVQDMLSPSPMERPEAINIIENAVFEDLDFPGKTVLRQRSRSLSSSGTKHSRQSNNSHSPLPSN
STAT3 inh = IL-6 driven STAT3 reporter inhibitors, primary screen, U3A cells, luciferase, luminescence, MLSCN library | 190,000 compounds, 0.89% hits | inhibition, % at 5.5 µM | AID 862, 2007 | IL-6 STAT3-luciferase reporter; host cell line lacks STAT1;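 active means inhibition above the mean inhibition across all screened compounds plus 3 SD, cut at about 44% in these data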;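 further: 0% = DMSO only wells and 100% = 100 µM nifuroxazide control wells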
STAT1 inh = STAT1 signaling inhibitors, primary screen, cell-based, HTS, luciferase reporter | NIH 3T3 STAT1-luciferase reporter, IFN-gamma, luminescence | inhibition, % at 5.5 µM | AID 920, 2007 | 200,000 compounds, 0.35% hits;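 active means inhibition above a set limit, the mean inhibition across all tested compounds plus 3 SD, cut at about 34% in these data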;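 further: 0% = IFN-gamma with DMSO and 100% = IFN-gamma with 300 µM nifuroxazide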
An asterisk follows results filed as active; x = no result given.

SMILES	STAT3 activator	PERK inh	STAT3 inh	STAT1 inh
COc1ccc(-c2cc(C(=O)N/N=C/c3ccc4c(c3)OCO4)c3ccccc3n2)c(OC)c1	112	-1	-3	-6
O=C(Nc1nc(-c2cccs2)cs1)c1ccc(S(=O)(=O)N2CCCC2)cc1	84	-2	22	11
O=C1CC(c2ccccc2)Sc2ccccc2N1 (stereo not given)	135*	1	-36	-17
O=C1C=C(NCCN2CCOCC2)C(=O)c2cnccc21	28	1	83*	53*
CCCCNC(=O)COC(=O)c1ccc(NC(C)=O)cc1	101	0	0	-4
Cc1ccc(OCc2nc(-c3ccccn3)no2)c(Br)c1	34	0	83*	48*
O=C(/C(=C/c1ccc(Cl)cc1)c1nc2ccccc2[nH]1)c1cccs1	97	-2	3	15
N/C(=N\OC(=O)c1ccccc1Cl)c1ccccn1	46	-1	69*	78*
COc1ccc(-c2cn3cc(C(F)(F)F)cc(Cl)c3n2)cc1	161*	1	-67	-58
CCOc1ccc(NC(=O)Nc2cccc(C(=O)O)c2)cc1	10	1	110*	96*
Nc1ccc(C(=O)OCc2nc3cc4ccccc4cc3[nH]2)cc1	100	0	4	-17
COc1ccccc1NS(=O)(=O)c1cccc(NC(=O)c2[nH]c(C)c(C(C)=O)c2C)c1	x	0	x	x
COc1ccc(OCCC(=O)OCC(=O)Nc2cccc(S(=O)(=O)N3CCOCC3)c2)cc1	98	3.3*	8	4
COc1ccc(-c2c[n+]3c(n2-c2ccccc2)CCCCC3)cc1	75	1	28	21
CCOc1ccc(N2CC(C(=O)Nc3cccc(S(=O)(=O)NC4=NCCC4)c3)CC2=O)cc1 (stereo not given)	x	1	x	x
O=C(c1ccco1)N1CCN(C(=O)c2cc(-c3ccccn3)nc3ccc(Cl)cc23)CC1	135*	-1	-38	-1
COc1ccccc1C(=O)NNC(=O)c1nn(Cc2ccccc2)c(=O)c2ccccc12	135*	0	-38	9
COc1ccc2c(CC(=O)NCc3cccs3)coc2c1	111	0	-4	-10
COC(/C=C/Nc1ccc(C)cc1)=C(C#N)C#N	136*	1	-37	0
COC(=O)c1cc(S(=O)(=O)Nc2cc(S(=O)(=O)N(C)C)ccc2C)oc1C	x	1	x	x
COC(=O)[C@@H](N)CS	94	3.0*	9	11
COC(=O)N/N=C/c1ccc(OC(=O)/C=C/c2ccco2)cc1	x	2.9*	x	x
CC(=O)c1ccc(NC2=C(N3CCOCC3)C(=O)c3ccccc3C2=O)cc1	93	2	16	10
O=C(O)c1ccc(N2CCCCS2(=O)=O)cc1	103	1	2	6
Cc1ccc(S(=O)(=O)N(C)CCCC(=O)Nc2ccc(F)cc2)cc1	94	0	12	1
SMILES	STAT3 activator	PERK inh	STAT3 inh	STAT1 inh
N/C(=N\OC(=O)c1ccc(Cl)c(Cl)c1)c1ccccn1	102	1	2	-35
COc1ccc(CN(CCC(c2ccccc2)c2ccc(OC(C)C)cc2)C(=O)CCl)cc1OC (stereo not given)	99	0	5	3
COC(=O)N/N=C/c1c[nH]c2ccccc12	132	0	-35	-6
Cc1ccc2c(c1)C(c1ccccc1)N(C(=O)c1ccc(Br)o1)CC(=O)N2 (stereo not given)	135*	-1	-38	8
CC1CCc2nc(NC(=O)C3CC3)sc2C1 (stereo not given)	107	-1	-3	-22
Cc1onc(-c2c(Cl)cccc2Cl)c1C(=O)ONC(=O)c1cc(C(F)(F)F)cc(C(F)(F)F)c1	x	3.0*	x	x
N#C/C(=C\c1ccc(C(=O)O)cc1)c1ccccn1	104	2	6	4
CCOC(=O)C(C)Oc1ncnc2cccc(F)c12 (stereo not given)	106	-1	-5	-2
C[C@]12CS(=O)(=O)C[C@H]1SC(=S)N2c1ccccc1	x	4.7*	x	x
O=C(COC(=O)C1CCC1)Nc1ccccc1Sc1ccccc1	101	2	-4	6
CCOC(=O)c1cnc(SCC(=O)N2CCOCC2)nc1N	105	-1	-3	-2
CSc1ccc(/C=N/Nc2cccc(C(=O)O)c2)cc1	79	0	33	64*
Cc1sc(NC(=S)NC(=O)CCc2ccccc2)c(C(N)=O)c1C	156*	1	-62	-15
CN(C)C=Nc1ncc2c3ccccc3n(CCN(C)C)c2c1C#N	102	-1	-2	-9
COc1ccc(C2=Nc3cccc4cccc(c34)N2)cc1	135*	1	-30	6
CCCCCCCCCn1c2c(c(=N)c3c1CCC3)CCCC2	39	0	76*	52*
CCN(CC)c1ccc(/C=N/N2CCN(c3ccccn3)CC2)cc1	x	3.0*	x	x
O=C(Nc1ccc(Cl)cn1)c1ccc2c(Cl)c3c(nc2c1)CCC3	x	1	x	x
COC(=O)c1cc2c(=O)n3ccccc3nc2n(C(C)C)c1=N	136*	1	-39	-4
O=C(Nc1ccccn1)c1cc2ccccc2o1	26	1	89*	53*
O=S1(=O)CCN2C(c3cccc4ccccc34)=CSC2=N1	104	2	-4	-3
O=C(CN1CCCC(O)C1)N1c2ccccc2Sc2ccc(C(F)(F)F)cc21 (stereo not given)	113	-2	-10	1
C=CCOCC(O)CS(=O)(=O)Cc1ccc(Cl)cc1 (stereo not given)	104	0	-4	-1
COC(=O)c1cn(CC(=O)N2C(C)CCCC2C)c2ccccc12 (stereo not given)	104	0	-1	-8
O=C(/C(C=Nc1cc2c(oc1=O)CCCC2=O)=C(\O)c1ccccc1)c1ccccc1	94	0	13	-57
SMILES	STAT3 activator	PERK inh	STAT3 inh	STAT1 inh
COc1ccc(-n2c(-c3ccc(Br)cc3)c[n+]3c2CCc2ccccc2-3)cc1	39	-1	72*	25
CCCCCn1c2c(c(=N)c3ccccc31)CCC2	x	-1	x	x
Nc1ccc(C(=O)OCc2nc3c(ccc4ccccc43)[nH]2)cc1	136*	0	-39	-53
O=C(O)c1cccc(N2C(=O)/C(=C/c3ccc([N+](=O)[O-])cc3)C=C2c2ccccc2)c1	46	0	66*	39*
CCOc1ccc(CN2CCCC(CNC(=O)c3ccc(F)cc3)C2)cc1CO (stereo not given)	100	1	6	0
Cc1cc(C)n(-c2nc3ccccc3c(=O)n2OCc2ccc(F)cc2)n1	135*	0	-31	10
O=S(=O)(Nc1cc(Sc2cccc3cccnc23)c(O)c2ccccc12)c1ccc(F)cc1	184*	0	-96	-45
O=C1CC(c2ccccc2)CN1C(=O)c1cncc(Br)c1 (stereo not given)	105	1	-2	2
CC(=O)Nc1ccc(S(=O)(=O)N2CCN(c3nc(NC4CCCC4)c4ccccc4n3)CC2)cc1	102	-1	4	-6
